From ChEMBL document CHEMBL5696442, “Discovery of type II inhibitors of TGFβ-activated kinase 1 (TAK1) and mitogen-activated protein kinase kinase kinase kinase 2 (MAP4K2)” (J Med Chem, 2015)

Experiments:
[1] = target: Cyclin-dependent kinase 6 (Homo sapiens) (UniProt Q00534); assay: Inhibition of CDK6 Lys2 labeling site in human A-375 cells at 5 uM by KiNativ Profiling analysis relative to control; assay type: cell-based
In short: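 Intact A375 melanoma cells were treated with compound at 5 or 0.5 μM, then lysed. Lysate kinases were labeled with a lysine-reactive ATP or ADP-biotin probe (KiNativ). Inhibition is read as protection of each kinase labeling site from probe labeling.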

[2] = target: T1, Serine/threonine-protein kinase Chk1 (Homo sapiens) (UniProt O14757); assay: Inhibition of CHK1 Lys2 labeling site harbouring DIKPENLLLDER in human A-375 cells at 0.5 uM by KiNativ Profiling analysis relative to control; assay type: cell-based
T1 sequence (whole entry): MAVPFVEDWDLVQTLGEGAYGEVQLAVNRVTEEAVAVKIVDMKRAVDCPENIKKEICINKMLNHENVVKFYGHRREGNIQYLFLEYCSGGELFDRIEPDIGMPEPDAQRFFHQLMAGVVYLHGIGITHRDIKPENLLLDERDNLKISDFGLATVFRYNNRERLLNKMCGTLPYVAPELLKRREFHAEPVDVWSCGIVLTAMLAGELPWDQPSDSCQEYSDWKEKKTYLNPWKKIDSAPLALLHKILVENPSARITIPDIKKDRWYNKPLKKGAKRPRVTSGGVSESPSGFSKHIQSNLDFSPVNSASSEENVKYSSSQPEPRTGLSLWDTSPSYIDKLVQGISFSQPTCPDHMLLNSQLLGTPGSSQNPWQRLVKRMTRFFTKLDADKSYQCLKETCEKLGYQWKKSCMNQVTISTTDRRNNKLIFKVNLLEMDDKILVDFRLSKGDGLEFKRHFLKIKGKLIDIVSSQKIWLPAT
In short: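 Live A375 melanoma cells were treated with compound at 5 or 0.5 μM. The cells were then lysed, and the lysates were labeled with a lysine-reactive ATP or ADP-biotin acyl probe (KiNativ). Inhibition is the compound's protection of each kinase labeling-site peptide from probe labeling, relative to untreated control.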

[3] = target: T2, Serine/threonine-protein kinase Nek8 (Homo sapiens) (UniProt Q86SG6); assay: Inhibition of NEK8 Lys2 labeling site in human A-375 cells at 0.5 uM by KiNativ Profiling analysis relative to control; assay type: cell-based
T2 sequence (whole entry): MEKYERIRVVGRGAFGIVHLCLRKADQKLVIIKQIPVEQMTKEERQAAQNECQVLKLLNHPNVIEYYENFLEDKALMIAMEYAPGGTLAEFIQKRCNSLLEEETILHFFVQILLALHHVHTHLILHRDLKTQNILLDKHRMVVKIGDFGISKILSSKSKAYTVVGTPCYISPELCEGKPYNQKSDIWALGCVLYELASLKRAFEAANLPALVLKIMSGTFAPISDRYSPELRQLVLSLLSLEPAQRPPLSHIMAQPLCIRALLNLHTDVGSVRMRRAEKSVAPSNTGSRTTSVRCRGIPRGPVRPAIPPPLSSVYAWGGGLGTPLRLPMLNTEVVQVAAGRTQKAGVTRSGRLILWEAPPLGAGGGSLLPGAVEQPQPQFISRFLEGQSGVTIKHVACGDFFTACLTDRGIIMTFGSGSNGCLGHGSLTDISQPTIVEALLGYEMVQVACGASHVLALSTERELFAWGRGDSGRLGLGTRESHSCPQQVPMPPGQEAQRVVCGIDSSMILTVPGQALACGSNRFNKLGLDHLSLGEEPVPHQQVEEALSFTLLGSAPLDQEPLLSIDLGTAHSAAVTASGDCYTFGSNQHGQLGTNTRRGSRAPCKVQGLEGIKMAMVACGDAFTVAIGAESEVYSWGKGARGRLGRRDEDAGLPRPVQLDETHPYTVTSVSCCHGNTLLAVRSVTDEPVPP

[4] = target: Cyclin-dependent kinase 17 (Homo sapiens) (UniProt Q00537); assay: Inhibition of PCTAIRE2 Lys1 labeling site harbouring SKLTENLVALKEIRLEHEEGAPCTAIR in human A-375 cells at 0.5 uM by KiNativ Profiling analysis relative to control; assay type: cell-based
Cyclin-dependent kinase 17 (Homo sapiens), sequence (Q00537 whole entry, looked up): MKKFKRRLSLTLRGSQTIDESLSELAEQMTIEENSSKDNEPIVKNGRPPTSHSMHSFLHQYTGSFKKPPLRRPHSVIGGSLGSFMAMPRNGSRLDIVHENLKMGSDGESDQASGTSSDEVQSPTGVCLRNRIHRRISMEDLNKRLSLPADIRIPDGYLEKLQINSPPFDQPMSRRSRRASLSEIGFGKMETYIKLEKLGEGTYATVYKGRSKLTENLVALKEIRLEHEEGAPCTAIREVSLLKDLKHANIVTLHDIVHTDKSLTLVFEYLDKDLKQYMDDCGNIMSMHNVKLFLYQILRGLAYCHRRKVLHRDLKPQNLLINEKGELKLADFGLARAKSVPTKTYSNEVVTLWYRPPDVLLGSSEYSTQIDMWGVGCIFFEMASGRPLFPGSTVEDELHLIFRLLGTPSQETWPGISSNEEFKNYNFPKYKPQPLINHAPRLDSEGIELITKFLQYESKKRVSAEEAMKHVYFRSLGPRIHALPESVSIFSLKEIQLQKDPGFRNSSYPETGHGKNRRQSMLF

[5] = target: Phosphatidylinositol 3-kinase catalytic subunit type 3 (Homo sapiens) (UniProt Q8NEB9); assay: Inhibition of PIK3C3 ATP labeling site in human A-375 cells at 0.5 uM by KiNativ Profiling analysis relative to control; assay type: cell-based
Phosphatidylinositol 3-kinase catalytic subunit type 3 (Homo sapiens), sequence (Q8NEB9 whole entry): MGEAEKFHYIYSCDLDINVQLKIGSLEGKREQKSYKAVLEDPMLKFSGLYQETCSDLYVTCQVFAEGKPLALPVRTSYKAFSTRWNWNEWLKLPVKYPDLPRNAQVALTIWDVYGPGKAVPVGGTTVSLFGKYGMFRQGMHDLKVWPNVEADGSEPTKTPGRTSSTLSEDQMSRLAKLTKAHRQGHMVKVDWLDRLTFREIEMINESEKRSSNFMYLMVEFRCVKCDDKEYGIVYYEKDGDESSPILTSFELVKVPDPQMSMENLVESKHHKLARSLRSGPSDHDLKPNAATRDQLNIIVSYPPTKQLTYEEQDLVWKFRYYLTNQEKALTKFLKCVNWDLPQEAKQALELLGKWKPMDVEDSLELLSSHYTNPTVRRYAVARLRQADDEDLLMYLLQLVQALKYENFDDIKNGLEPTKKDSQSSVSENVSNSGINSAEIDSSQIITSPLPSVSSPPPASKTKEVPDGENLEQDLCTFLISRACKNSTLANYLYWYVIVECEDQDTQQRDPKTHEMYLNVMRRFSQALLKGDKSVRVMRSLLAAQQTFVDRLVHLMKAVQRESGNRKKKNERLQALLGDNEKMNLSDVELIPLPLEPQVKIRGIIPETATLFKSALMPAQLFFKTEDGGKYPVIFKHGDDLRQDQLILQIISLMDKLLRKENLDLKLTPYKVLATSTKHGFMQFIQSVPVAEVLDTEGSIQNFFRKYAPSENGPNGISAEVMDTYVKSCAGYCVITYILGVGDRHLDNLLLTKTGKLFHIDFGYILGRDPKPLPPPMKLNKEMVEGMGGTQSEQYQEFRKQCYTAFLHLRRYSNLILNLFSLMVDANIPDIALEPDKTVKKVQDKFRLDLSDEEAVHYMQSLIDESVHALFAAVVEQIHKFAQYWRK

[6] = target: Misshapen-like kinase 1 (Homo sapiens) (UniProt Q8N4C8); assay: Inhibition of ZC3/MINK Lys2 labeling site in human A-375 cells at 0.5 uM by KiNativ Profiling analysis relative to control; assay type: cell-based
[7] = target: Serine/threonine-protein kinase WNK1 (Homo sapiens) (UniProt Q9H4A3); assay: Inhibition of Wnk1 ATP Loop labeling site in human A-375 cells at 0.05 uM by KiNativ Profiling analysis relative to control; assay type: cell-based
Serine/threonine-protein kinase WNK1 (Homo sapiens), sequence (Q9H4A3 whole entry, looked up): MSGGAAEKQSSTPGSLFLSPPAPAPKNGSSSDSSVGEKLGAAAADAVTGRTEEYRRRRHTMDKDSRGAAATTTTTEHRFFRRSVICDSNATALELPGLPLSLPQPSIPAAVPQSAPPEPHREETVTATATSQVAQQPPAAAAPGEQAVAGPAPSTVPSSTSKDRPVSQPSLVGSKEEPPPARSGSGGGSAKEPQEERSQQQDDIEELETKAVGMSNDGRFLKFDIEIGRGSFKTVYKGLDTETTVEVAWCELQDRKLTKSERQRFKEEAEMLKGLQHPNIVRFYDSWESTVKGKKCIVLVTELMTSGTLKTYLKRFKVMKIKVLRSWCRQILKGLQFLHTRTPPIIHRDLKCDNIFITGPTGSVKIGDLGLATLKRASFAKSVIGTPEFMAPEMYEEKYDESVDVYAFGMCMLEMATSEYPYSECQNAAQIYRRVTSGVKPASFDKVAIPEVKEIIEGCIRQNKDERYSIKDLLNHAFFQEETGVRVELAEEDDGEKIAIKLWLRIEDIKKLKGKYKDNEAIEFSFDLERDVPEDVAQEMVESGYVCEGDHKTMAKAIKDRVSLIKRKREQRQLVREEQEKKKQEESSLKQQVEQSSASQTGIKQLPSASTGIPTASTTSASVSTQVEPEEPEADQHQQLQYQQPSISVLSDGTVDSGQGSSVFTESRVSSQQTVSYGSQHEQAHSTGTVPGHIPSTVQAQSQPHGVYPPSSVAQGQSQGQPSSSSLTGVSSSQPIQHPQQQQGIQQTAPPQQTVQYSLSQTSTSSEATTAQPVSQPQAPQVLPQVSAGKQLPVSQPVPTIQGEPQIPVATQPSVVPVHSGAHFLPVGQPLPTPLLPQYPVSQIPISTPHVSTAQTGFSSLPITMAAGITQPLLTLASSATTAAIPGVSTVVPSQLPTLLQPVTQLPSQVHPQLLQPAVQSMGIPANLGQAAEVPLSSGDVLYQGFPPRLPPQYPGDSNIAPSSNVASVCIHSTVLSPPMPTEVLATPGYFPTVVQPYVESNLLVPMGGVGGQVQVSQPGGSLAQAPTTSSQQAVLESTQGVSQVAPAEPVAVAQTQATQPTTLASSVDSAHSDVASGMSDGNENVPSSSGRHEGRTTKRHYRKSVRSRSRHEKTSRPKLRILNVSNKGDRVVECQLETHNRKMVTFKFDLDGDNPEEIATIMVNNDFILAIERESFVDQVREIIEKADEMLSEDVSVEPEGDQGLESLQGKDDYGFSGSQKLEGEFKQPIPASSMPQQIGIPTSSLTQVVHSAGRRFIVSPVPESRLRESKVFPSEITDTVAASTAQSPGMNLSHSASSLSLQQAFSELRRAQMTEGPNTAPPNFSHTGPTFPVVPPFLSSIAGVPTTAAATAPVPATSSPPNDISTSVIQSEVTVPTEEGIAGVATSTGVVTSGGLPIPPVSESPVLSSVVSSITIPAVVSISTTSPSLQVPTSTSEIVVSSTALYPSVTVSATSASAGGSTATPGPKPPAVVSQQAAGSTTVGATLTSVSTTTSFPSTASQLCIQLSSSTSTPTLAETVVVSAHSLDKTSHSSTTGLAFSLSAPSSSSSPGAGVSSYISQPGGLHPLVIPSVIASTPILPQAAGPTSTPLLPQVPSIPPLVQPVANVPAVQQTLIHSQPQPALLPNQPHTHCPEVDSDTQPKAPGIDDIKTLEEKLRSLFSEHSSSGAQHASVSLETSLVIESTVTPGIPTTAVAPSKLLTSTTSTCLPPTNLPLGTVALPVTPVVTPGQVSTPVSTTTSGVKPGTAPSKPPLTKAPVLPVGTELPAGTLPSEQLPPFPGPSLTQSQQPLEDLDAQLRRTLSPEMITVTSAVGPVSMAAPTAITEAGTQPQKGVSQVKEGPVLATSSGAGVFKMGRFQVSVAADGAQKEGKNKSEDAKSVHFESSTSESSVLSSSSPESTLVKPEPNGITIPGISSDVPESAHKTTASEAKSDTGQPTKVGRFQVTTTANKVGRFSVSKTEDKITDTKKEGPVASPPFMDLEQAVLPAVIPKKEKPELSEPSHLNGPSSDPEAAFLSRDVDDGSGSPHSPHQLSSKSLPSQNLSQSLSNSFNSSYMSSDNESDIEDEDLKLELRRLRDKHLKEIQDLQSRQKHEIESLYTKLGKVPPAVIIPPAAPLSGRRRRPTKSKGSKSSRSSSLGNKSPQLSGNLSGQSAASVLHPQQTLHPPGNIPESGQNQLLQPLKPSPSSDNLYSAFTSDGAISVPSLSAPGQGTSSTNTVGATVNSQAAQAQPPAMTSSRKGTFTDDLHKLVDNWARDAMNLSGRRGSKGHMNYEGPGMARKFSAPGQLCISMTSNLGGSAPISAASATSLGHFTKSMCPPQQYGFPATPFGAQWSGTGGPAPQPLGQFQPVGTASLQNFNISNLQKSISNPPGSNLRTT

[8] = target: Mitogen-activated protein kinase 1 (Homo sapiens) (UniProt P28482); assay: Inhibition of ERK2 (unknown origin) at 1 uM by Ambit Kinomescan binding assay relative to control
[9] = target: STE20-like serine/threonine-protein kinase (Homo sapiens) (UniProt Q9H2G2); assay: Inhibition of SLK (unknown origin) at 1 uM by Ambit Kinomescan binding assay relative to control
[10] = target: Dual specificity protein kinase TTK (Homo sapiens) (UniProt P33981); assay: Inhibition of TTK (unknown origin) at 1 uM by Ambit Kinomescan binding assay relative to control
Dual specificity protein kinase TTK (Homo sapiens), sequence (P33981 whole entry): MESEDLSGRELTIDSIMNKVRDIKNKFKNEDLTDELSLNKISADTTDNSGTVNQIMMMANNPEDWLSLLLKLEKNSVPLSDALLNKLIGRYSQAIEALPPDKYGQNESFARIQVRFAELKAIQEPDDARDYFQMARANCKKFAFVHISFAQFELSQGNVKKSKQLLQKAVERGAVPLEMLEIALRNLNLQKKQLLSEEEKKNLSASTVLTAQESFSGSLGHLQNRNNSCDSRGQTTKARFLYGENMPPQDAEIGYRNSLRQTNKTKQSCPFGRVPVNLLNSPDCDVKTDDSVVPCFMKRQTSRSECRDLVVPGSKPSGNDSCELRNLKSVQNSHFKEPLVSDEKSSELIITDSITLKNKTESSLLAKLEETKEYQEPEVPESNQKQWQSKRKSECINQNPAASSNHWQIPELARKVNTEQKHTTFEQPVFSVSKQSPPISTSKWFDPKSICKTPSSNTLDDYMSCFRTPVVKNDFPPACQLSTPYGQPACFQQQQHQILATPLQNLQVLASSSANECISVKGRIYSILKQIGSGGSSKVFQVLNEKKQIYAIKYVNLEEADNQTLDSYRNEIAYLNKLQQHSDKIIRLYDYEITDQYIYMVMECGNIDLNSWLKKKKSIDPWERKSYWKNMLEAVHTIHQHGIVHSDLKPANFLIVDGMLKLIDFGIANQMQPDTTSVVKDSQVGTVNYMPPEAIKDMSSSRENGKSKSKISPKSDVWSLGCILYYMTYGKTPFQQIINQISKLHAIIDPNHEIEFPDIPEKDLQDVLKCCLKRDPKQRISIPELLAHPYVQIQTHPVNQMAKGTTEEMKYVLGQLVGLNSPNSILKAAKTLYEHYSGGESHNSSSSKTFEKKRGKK

[11] = system: Receptor-type tyrosine-protein kinase FLT3 (Homo sapiens), P36888 [K663Q]; assay: Inhibition of FLT3 K663Q mutant (unknown origin) at 1 uM by Ambit Kinomescan binding assay relative to control; values are per cent of control
[12] = target: Serine/threonine-protein kinase 4 (Homo sapiens) (UniProt Q13043); assay: Inhibition of MST1 Lys1 labeling site harbouring ETGQIVAIKQVPVESDLQEIIK in human A-375 cells at 5 uM by KiNativ Profiling analysis relative to control
[13] = target: eIF-2-alpha kinase GCN2 (Homo sapiens) (UniProt Q9P2K8); assay: Inhibition of GCN2 domain2 Lys2 labeling site in human Huh-7 cell lysate at 1 uM by KiNativ Profiling analysis relative to control; assay type: subcellular

Cyclin-dependent kinase 6 (Homo sapiens), sequence (Q00534 whole entry): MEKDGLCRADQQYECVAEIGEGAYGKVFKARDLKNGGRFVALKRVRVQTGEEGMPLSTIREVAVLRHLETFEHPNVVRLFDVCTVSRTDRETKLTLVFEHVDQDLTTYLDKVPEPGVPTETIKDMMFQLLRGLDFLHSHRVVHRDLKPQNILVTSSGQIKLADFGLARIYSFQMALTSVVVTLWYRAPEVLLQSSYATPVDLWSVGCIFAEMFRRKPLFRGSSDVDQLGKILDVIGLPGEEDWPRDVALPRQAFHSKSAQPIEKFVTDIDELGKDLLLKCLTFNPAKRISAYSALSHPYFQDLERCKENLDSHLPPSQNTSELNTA

Compound | inhibition [1] [%] | inhibition [2] [%] | inhibition [3] [%] | inhibition [4] [%] | inhibition [5] [%] | inhibition [6] [%] | inhibition [7] [%] | inhibition [8] [%] | inhibition [9] [%] | inhibition [10] [%] | residual activity [11] [%] | inhibition [12] [%] | inhibition [13] [%]
CCN1CCN(Cc2ccc(NC(=O)c3ccc(C)c(Oc4ccnc5[nH]ccc45)c3)cc2C(F)(F)F)CC1 | 6.8 | 45.2 | -9.5 | 6.9 | 36.8 | 70.8 | 2.4 | – | – | – | – | – | –
CCN1CCN(Cc2ccc(NC(=O)c3ccc(C)c(/C=C/c4cnc5[nH]ccc5c4OC)c3)cc2C(F)(F)F)CC1 | -2.3 | 19.4 | -8.8 | 2.4 | 51.6 | 48.1 | 5 | 100 | 13 | 56 | 0.15 | 27.6 | –
CNc1cc(Oc2cc(C(=O)Nc3cc(N4CCN(C)CC4)cc(C(F)(F)F)c3)ccc2C)ncn1 | – | – | – | – | – | – | – | – | – | – | – | – | 2.5
